# Data: ChEMBL document CHEMBL1123566, “Synthesis and cardiac electrophysiological activity of 2- and 3-[(substituted phenyl)alkyl]quinuclidines. Structure-activity relationships” (1987)
# Several values for one entry are separate records, joined by “and”; a condition that tells them apart may be missing. Identical values can stand only once.
# Experiments:
# [1] = organism: Canis familiaris; test: In vitro electrophysiological evaluation in canine cardiac Purkinje fibres reported as percent change Vmax concentration range of 1-100 uM; type: functional; conditions: Canis lupus familiaris; Purkinje fiber
# In short: (§1)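 Canine cardiac Purkinje fibers, intracellular recording, paced at a basic cycle length of 1 s. APD95 and Vmax are recorded together across cumulative concentrations. Compound is a 10 mM aqueous stock diluted into Tyrode's solution. Each fiber is used once as its own control. Readouts are percent change from control at 10 μM, and the maximum change with the concentration where it occurred.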
# [2] = organism: Canis familiaris; test: In vitro electrophysiological evaluation in canine cardiac Purkinje fibres reported as maximum percent change Vmax concentration range of 1-100 uM; type: functional; conditions: Canis lupus familiaris; Purkinje fiber; in short: as §1
# [3] = organism: Canis familiaris; test: In vitro electrophysiological activity in canine cardiac Purkinje fibres given as maximum % change for action potential duration at 0.1-100 uM concentration; type: functional, Canis lupus familiaris, Purkinje fiber
# In short: (§2)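 Canine cardiac Purkinje fibres, intracellular recording at 1 s basic cycle length, over cumulative concentration ranges. Compound 10 mM stock in deionized water diluted into Tyrode's. Each fibre used once as its own control. Value is the maximum % change from control in APD at 95% repolarization, with the concentration where it occurred; both values given if a biphasic response (>20% reversal) occurred.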
# [4] = organism: Canis familiaris; test: In vitro electrophysiological activity in canine cardiac Purkinje fibres given as maximum % change for action potential duration at 1 uM concentration; type: functional, Canis lupus familiaris, Purkinje fiber; in short: as §2
# [5] = organism: Canis familiaris; test: In vitro electrophysiological evaluation in canine cardiac Purkinje fibres reported as % change for action potential duration at 0.1-100 uM concentration range; type: functional, Canis lupus familiaris, Purkinje fiber
# In short: (§3)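 Canine cardiac Purkinje fibres, intracellular microelectrode recording, paced at a basic cycle length of 1 s. APD95 and Vmax read simultaneously. Compound: 10 mM stock in deionized water, diluted into Tyrode's solution, tested over the stated concentration range. Each fibre used once as its own control. Result is % change from control, given at 10 µM or as the maximum with its concentration. M = <10% decrease or an increase in Vmax.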
# [6] = organism: Canis familiaris; test: In vitro electrophysiological evaluation in canine cardiac Purkinje fibres reported as % change for action potential duration at 1-100 uM concentration range; type: functional, Canis lupus familiaris, Purkinje fiber; in short: as §1
# [7] = organism: Canis familiaris; test: In vitro electrophysiological evaluation in canine cardiac Purkinje fibres reported as percent change Vmax concentration range of 0.1-100 uM; type: functional; conditions: Canis lupus familiaris; Purkinje fiber; in short: as §3
# [8] = organism: Canis familiaris; test: In vitro electrophysiological activity in canine cardiac Purkinje fibres given as maximum % change for action potential duration at 100 uM concentration; type: functional, Canis lupus familiaris, Purkinje fiber; in short: as §2
# [9] = organism: Canis familiaris; test: In vitro electrophysiological evaluation in canine cardiac ventricular muscle reported as % change for the functional refractory period (FRP) at 10 uM at concentration range of 0.1-100 uM; design: species or system Canis lupus familiaris, Muscle tissue
# In short: (§4)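 Canine right ventricle and papillary muscle strips in oxygenated Tyrode's solution, fitted with stimulating and recording electrodes. The extra-stimulus conduction-interval method was adapted for in vitro use. FRP and CT were read from a conduction-interval curve before and after various compound concentrations, and expressed as percent change from control. Compounds were taken from 10 mM deionized-water stock into Tyrode's. Each strip was used once as its own control.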
# [10] = organism: Canis familiaris; test: In vitro electrophysiological activity in canine cardiac occurred is 100 uM.; type: functional, Canis lupus familiaris, Heart
# [11] = organism: Canis familiaris; test: In vitro electrophysiological evaluation in canine cardiac Purkinje fibres reported as maximum percent change Vmax concentration range of 1-100 uM; Minimal (<10% decrease or increase in V max).; type: functional; conditions: Canis lupus familiaris; Purkinje fiber; in short: as §3
# [12] = organism: Canis familiaris; test: In vitro electrophysiological evaluation in canine cardiac occurred is 100 uM.; type: functional; conditions: Canis lupus familiaris; Heart
# [13] = organism: Canis familiaris; test: In vitro electrophysiological evaluation in canine cardiac ventricular muscle reported as maximum % change for conduction time(CT) at […] concentration range; Minimal (<10% decrease or increase in CT).; type: functional, Canis lupus familiaris, Muscle tissue; in short: as §4
# [14] = organism: Canis familiaris; test: In vitro electrophysiological evaluation in canine cardiac ventricular muscle reported as % change for conduction time(CT) at 10 uM at 0.1-100 uM concentration range; Minimal (<10% decrease or increase in CT).; type: functional, Canis lupus familiaris, Muscle tissue
# [15] = organism: Canis familiaris; test: In vitro electrophysiological evaluation in canine cardiac Purkinje fibres reported as % change for action potential duration at a concentration of 10 uM; type: functional, Canis lupus familiaris, Purkinje fiber; in short: as §3
# [16] = organism: Canis familiaris; test: In vitro electrophysiological evaluation in canine cardiac Purkinje fibres reported as % change for action potential duration at 10 uM at 1-100 uM concentration range; type: functional, Canis lupus familiaris, Purkinje fiber; in short: as §3
# [17] = organism: Canis familiaris; test: In vitro electrophysiological evaluation in canine cardiac ventricular muscle reported as maximum % change for functional refractory period (FRP) at 0.1-100 uM concentration range; concentration at which it occurred is 100 uM.; design: species or system Canis lupus familiaris, Muscle tissue; in short: as §4
# [18] = organism: Canis familiaris; test: In vitro electrophysiological evaluation in canine cardiac Purkinje fibres reported as percent change Vmax at 10 uM at concentration range of 1-100 uM; Minimal (<10% decrease or increase in V max).; type: functional; conditions: Canis lupus familiaris, Purkinje fiber; in short: as §3
# [19] = organism: Canis familiaris; test: (§5) In vitro electrophysiological activity in canine cardiac occurred is 100 uM; type: functional, Canis lupus familiaris, Heart
# [20] = organism: Canis familiaris; test: In vitro electrophysiological evaluation in canine cardiac occurred is 100 uM; type: functional; conditions: Canis lupus familiaris; Heart
# [21] = organism: Canis familiaris; test: In vitro electrophysiological evaluation in canine cardiac Purkinje fibres reported as maximum percent change Vmax concentration range of 0.1-100 uM; Minimal (<10% decrease or increase in V max).; type: functional; conditions: Canis lupus familiaris; Purkinje fiber; in short: as §3
# [22] = organism: Canis familiaris; test: In vitro electrophysiological evaluation in canine cardiac Purkinje fibres reported as percent change Vmax at 10 uM at concentration range of 1-100 uM; type: functional; conditions: Canis lupus familiaris, Purkinje fiber; in short: as §3
# [23] = organism: Canis familiaris; test: In vitro electrophysiological evaluation in canine cardiac Purkinje fibres reported as percent change Vmax at 10 uM at concentration range of 0.1-100 uM; Minimal (<10% decrease or increase in V max).; type: functional, organism-based; conditions: Canis lupus familiaris, Purkinje fiber; in short: as §3
# [24] = organism: Canis familiaris; test: In vitro electrophysiological evaluation in canine cardiac ventricular muscle reported as maximum % change for conduction time(CT) at 0.1-100 uM concentration range; concentration at which it occurred is 100 uM.; type: functional, Canis lupus familiaris, Muscle tissue
# [25] = organism: Canis familiaris; test: In vitro electrophysiological evaluation in canine cardiac ventricular muscle reported as maximum % change for functional refractory period (FRP) at 0.1-100 uM concentration range; concentration at which it occurred is 10 uM.; design: species or system Canis lupus familiaris, Muscle tissue; in short: as §4
# [26] = organism: Canis familiaris; test: as §5; type: functional, Canis lupus familiaris, Heart; remark: listed apart in the source
smiles,measurement,setting,value
CCN(CC)CCCCc1ccc(Cl)cc1,Vmax,[1],< 10%
same,Vmax,[2],-57%
same,APD95,[3],38% and 27%
same,APD95,[4],25%
same,APD95,[5],38% and 27%
same,APD95,[6],21%
same,Vmax,[7],< 10%
same,APD95,[8],-15%
CCOC(=O)C(CC1C(=O)C2CCN1CC2)C(=O)c1ccc(Cl)c([N+](=O)[O-])c1.Cl (centres undefined),FRP,[9],17%
same,APD95,[10],-2% and -7%
same,Vmax,[11],< 10%
same,Vmax,[12],-12%
same,CT,[13],<10%
same,CT,[14],<10%
same,APD95,[15],0%
same,APD95,[16],-2%
same,FRP,[17],20%
same,Vmax,[18],< 10%
Cl.O=C(CCC1C(=O)C2CCN1CC2)c1ccccc1 (centres undefined),FRP,[9],12%
same,APD95,[19],-16%
same,Vmax,[20],-52%
same,Vmax,[21],< 10%
same,Vmax,[22],-36%
same,Vmax,[23],< 10%
same,APD95,[15],-3%
same,CT,[24],17%
same,APD95,[16],-1%
same,FRP,[25],12%
same,APD95,[26],-14%
